pEC50, pKi: −log10 of the molar value.
Experiments:
[1] = Plasma protein binding in mouse assessed as unbound fraction; format: ADME, cell-free; details: read-out: PPB
Summary of the method: (§1)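 Equilibrium dialysis in human and mouse plasma; results expressed as […] fraction unbound.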

[2] = Tmax in mouse at 2 mg/kg, ip administered as discrete dose; format: ADME, organism-based; details: in vivo
Summary of the method: (§2)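 Discrete (single-compound) mouse PK, dosed IP at 2 mg/kg in 10% DMSO/10% cremophor EL/30% PEG400/50% water. Plasma and brain concentrations measured; brain:plasma ratio reported.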

[3] = Ratio of drug concentration in brain to plasma in mouse at 2 mg/kg, ip administered as discrete dose; format: ADME, organism-based; details: brain and plasma, read-out: BPR; summary of the method: as §2
[4] = Microsomal stability in mouse liver microsomes assessed as intrinsic clearance; format: ADME, Microsome; details: read-out: CLH
Summary of the method: (§3)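 Intrinsic clearance measured in human and mouse liver microsomes. Hepatic clearance predicted from it with the well-stirred organ CL model, binding terms excluded.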

[5] = Volume of distribution at steady state in Sprague-Dawley rat at 0.25 mg/kg, iv bolus injection administered as cassette dose; format: ADME, organism-based; details: in vivo, read-out: Vdss
Summary of the method: (§4)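 Male Sprague–Dawley rats, 5-in-1 cassette, 0.25 mg/kg IV of each test article in DMSO:PEG400:EtOH:Saline (5:48:10:37). Plasma sampled at 0.0833, 0.25, 0.5, 1, 3, 4, 8 and 24 h, plus Day 2 at 0.25 h post dose.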

[6] = Half life in Sprague-Dawley rat at 0.25 mg/kg, iv bolus injection administered as cassette dose; format: ADME, organism-based; details: in vivo; summary of the method: as §4
[7] = Ratio of drug concentration in brain to plasma in Sprague-Dawley rat at 0.25 mg/kg measured after 15 mins; format: ADME, organism-based; details: brain and plasma
Summary of the method: (§5)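 Brain sampled on Day 2 at 0.25 h, with matching plasma, after a 0.25 mg/kg IV cassette dose (5-in-1) in male Sprague–Dawley rats. Vehicle was DMSO:PEG400:EtOH:Saline (5:48:10:37). Kp is total brain/plasma concentration ratio.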

[8] = AUC in mouse at 2 mg/kg, ip administered as discrete dose; format: ADME, organism-based; parameters: dose 2 mg/kg, route ip; details: in vivo; summary of the method: as §2
[9] = Clearance in Sprague-Dawley rat at 0.25 mg/kg, iv bolus injection administered as cassette dose; format: ADME, organism-based; details: in vivo; summary of the method: as §4
[10] = Microsomal stability in human liver microsomes assessed as intrinsic clearance; format: ADME, Microsome; details: read-out: CLH; summary of the method: as §3
Translocator protein = Translocator protein (Homo sapiens, UniProt P30536); experiment: Binding affinity to peripheral benzodiazepine receptor (unknown origin)
Sequence of Translocator protein (P30536 whole entry): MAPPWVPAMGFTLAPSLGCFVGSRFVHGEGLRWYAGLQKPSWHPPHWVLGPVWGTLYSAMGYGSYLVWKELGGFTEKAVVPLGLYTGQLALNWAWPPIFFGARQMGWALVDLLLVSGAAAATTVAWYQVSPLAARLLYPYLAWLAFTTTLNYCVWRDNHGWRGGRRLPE

[11] = Drug concentration in Sprague-Dawley rat plasma at 0.25 mg/kg measured up to 48.25 hrs; format: ADME, organism-based; summary of the method: as §5
[12] = Half life in mouse at 2 mg/kg, ip administered as discrete dose; format: ADME, organism-based; details: in vivo; summary of the method: as §2
[13] = Drug concentration in Sprague-Dawley rat brain at 0.25 mg/kg measured up to 48.25 hrs; format: ADME, organism-based; details: read-out: Ct; summary of the method: as §5
D(1B) dopamine receptor = D(1B) dopamine receptor (Homo sapiens, UniProt P21918); experiment: Binding affinity to D5 receptor (unknown origin)
Sequence of D(1B) dopamine receptor (P21918 whole entry): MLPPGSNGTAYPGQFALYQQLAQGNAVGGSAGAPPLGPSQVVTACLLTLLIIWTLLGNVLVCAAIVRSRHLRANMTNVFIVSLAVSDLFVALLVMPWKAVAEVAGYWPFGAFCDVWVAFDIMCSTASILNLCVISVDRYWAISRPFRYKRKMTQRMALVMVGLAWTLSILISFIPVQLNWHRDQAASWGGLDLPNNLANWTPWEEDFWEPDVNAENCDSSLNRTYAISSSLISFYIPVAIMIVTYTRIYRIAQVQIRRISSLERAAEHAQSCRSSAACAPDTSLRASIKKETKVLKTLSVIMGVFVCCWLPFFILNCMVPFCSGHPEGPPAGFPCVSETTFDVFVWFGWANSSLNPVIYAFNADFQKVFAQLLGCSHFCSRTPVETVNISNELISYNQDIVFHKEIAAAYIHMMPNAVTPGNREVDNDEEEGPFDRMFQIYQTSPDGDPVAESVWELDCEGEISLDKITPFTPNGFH

[14] = AUC in Sprague-Dawley rat at 0.25 mg/kg, iv bolus injection administered as cassette dose; format: ADME, organism-based; parameters: dose 0.25 mg/kg, route iv; details: in vivo; summary of the method: as §4
[15] = molecular target: T1, Mas-related G-protein coupled receptor member X1 (Homo sapiens, UniProt Q96LB2); experiment: Positive allosteric modulator activity at human MRGPRX1 expressed in HEK293 cells in presence of BAM8-22 by Fluo4-dye based FLIPR assay; format: cell-based
T1 sequence (Q96LB2 whole entry): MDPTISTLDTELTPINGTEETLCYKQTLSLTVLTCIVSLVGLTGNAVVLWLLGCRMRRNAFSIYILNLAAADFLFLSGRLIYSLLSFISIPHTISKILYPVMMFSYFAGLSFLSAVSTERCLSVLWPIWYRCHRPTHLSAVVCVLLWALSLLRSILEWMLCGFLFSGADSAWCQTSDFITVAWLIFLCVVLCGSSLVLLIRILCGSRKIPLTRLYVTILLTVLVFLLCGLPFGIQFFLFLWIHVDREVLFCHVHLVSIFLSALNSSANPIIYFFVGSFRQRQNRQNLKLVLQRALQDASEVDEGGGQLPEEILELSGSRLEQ
Summary of the method: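 HEK293 cells expressing MrgX1. Compounds tested in the presence of 10 nM BAM8-22. Emax normalized to control compound ML382; mean ± SEM of n = 2 experiments.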

[16] = Cmax in mouse at 2 mg/kg, ip administered as discrete dose; format: ADME, organism-based; parameters: dose 2 mg/kg, route ip; details: in vivo; summary of the method: as §2
[17] = Plasma protein binding in human assessed as unbound fraction; format: ADME, cell-free; details: read-out: PPB; summary of the method: as §1
[18] = molecular target: T1, Mas-related G-protein coupled receptor member X1; experiment: Positive allosteric modulator activity at human MRGPRX1 expressed in HEK293 cells assessed as maximal efficacy at 5 uM in presence of BAM8-22 by Fluo4-dye based FLIPR assay relative to control; format: cell-based; details: filed as positive allosteric modulator
Histamine H1 receptor = Histamine H1 receptor (Homo sapiens, UniProt P35367); experiment: Binding affinity to H1 receptor (unknown origin)
Sequence of Histamine H1 receptor (P35367 whole entry): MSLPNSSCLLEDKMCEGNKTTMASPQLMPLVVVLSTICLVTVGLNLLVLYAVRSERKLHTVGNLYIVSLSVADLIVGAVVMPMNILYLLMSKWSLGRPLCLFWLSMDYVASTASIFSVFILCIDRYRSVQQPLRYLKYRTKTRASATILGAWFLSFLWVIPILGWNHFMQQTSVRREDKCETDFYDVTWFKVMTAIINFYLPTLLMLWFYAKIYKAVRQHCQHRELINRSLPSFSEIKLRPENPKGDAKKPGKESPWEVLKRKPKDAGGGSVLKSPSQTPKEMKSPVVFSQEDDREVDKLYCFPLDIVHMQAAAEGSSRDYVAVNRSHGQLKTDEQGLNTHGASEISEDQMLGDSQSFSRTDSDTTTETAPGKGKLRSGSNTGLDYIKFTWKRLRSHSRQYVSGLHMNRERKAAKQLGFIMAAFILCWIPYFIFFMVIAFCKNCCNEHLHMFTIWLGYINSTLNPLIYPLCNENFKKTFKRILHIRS

Row | SMILES | fraction unbound [1] | CLint scaled [4] [mL/min/kg] | Vd [5] [L/kg] | half-life [6] [min] | Kp at 0.25 h [7] | clearance [9] [mL/min/kg] | CLint scaled [10] [mL/min/kg] | concentration at 48.25 h [11] [ng/mL] | concentration at 48.25 h [13] [ng/g] | AUC [14] [ng·h/mL] | pEC50 [15] | fraction unbound [17] | Emax [18] [%] | pKi (Histamine H1 receptor) | other results
1 | CCOc1ccc(F)cc1NC(=O)c1ccccc1NS(=O)(=O)C1CC1 | 0.022 | 1660 | 0.52 | 28.8 | 0.29 | 36.7 | 79.1 | 79.6 | 23.6 | 119 | 7.85 | 0.004 | 82.2 | < 5.40 | Tmax [2]: 10.2 min; Kp [3]: 0.32; AUC [8]: 69 ng·h/mL; pKi (Translocator protein): 6.57; half-life [12]: 10.8 min; pKi (D(1B) dopamine receptor): < 5.40; Cmax [16]: 259 ng/mL
2 | CCOc1ccc(F)cc1NC(=O)c1cc(C)ccc1NS(=O)(=O)C1CC1 | 0.012 | 1100 | 1.2 | 25.2 | 0.57 | 63.1 | 114 | 61.5 | 35.1 | 66.2 | 7.16 | 0.003 | 106 | 5.96 | –
